Source: ChEMBL document CHEMBL3994572, “Antiviral Triterpenes from the Twigs and Leaves of Lyonia ovalifolia” (J Nat Prod, 2016)

Columns and labels:
[1] = Cytotoxicity against MDCK cells assessed as growth inhibition after 48 hrs; assay type: cell-based, Canis lupus familiaris; conditions: dog, read-out: TC50
How it was run: (§1)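 Vero or MDCK cells (2.5 × 10^4/well) were seeded for 24 h, then exposed to graded compound concentrations. After 48 h at 37 °C and 5% CO2, cytotoxicity was scored by CPE. TC50 was calculated by Reed and Muench analysis.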

Influenza A virus = experiment: Antiviral activity against Influenza A virus A/95-359 infected in MDCK cells assessed as inhibition of virus-induced cytopathic effect; assay type: functional, cell-based; conditions: A/95-359, MDCK
How it was run: (§2)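 MDCK cells (2.5 × 10^4/well) seeded 24 h, PBS-washed, infected with influenza A/95-359 at 100 TCID50 for 2 h, then exposed to graded compound concentrations until control CPE reached 4+. IC50 = minimal concentration inhibiting 50% of CPE (Reed and Muench); triplicate, at least three separate experiments. […] SI = TC50/IC50.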

[2] = Selectivity index, ratio of TC50 for African green monkey Vero cells to IC50 for Herpes simplex virus-1 F VR 733 infected in African green monkey Vero cells; assay type: toxicity; conditions: read-out: Selectivity Index
How it was run: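 Vero cells (2.5 × 10^4/well) seeded 24 h, medium removed, infected with HSV-1 at 100 TCID50 for 2 h, then graded compound concentrations added until control CPE reached 4+. IC50 = minimal concentration inhibiting 50% CPE (Reed and Muench); triplicate, at least three separate experiments. […] SI = TC50/IC50.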

[3] = Selectivity index, ratio of TC50 for MDCK cells to IC50 for Influenza A virus (A/95-359) infected in MDCK cells; assay type: toxicity, cell-based; conditions: dog, read-out: Selectivity Index; how it was run: as §2
[4] = Cytotoxicity against African green monkey Vero cells assessed as growth inhibition after 48 hrs; assay type: cell-based; conditions: chlorocebus sabaeus, read-out: TC50; how it was run: as §1
[5] = Selectivity index, ratio of TC50 for African green monkey Vero cells to IC50 for Coxsackievirus B3 infected in African green monkey Vero cells; assay type: toxicity; conditions: read-out: Selectivity Index
How it was run: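 Vero monolayers infected with 100 TCID50 Coxsackie B3 virus, 2 h adsorption at 37 °C, PBS-washed, then held in MEM plus 2% FBS at 37 °C with graded compound concentrations. […] SI = TC50/IC50.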

Human alphaherpesvirus 1 = experiment: Antiviral activity against Herpes simplex virus-1 F VR 733 infected in African green monkey Vero cells assessed as inhibition of virus-induced cytopathic effect; assay type: functional; conditions: Human alphaherpesvirus 1, Strain F ATCC VR 733, Vero
How it was run: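 Vero cells (2.5 × 10^4/well) were seeded for 24 h, then the medium was removed. Cells were infected with HSV-1 at 100 TCID50 for 2 h, then given graded compound concentrations. Incubation continued until control CPE reached 4+. Runs were in triplicate, repeated at least three times. IC50 is the minimal concentration inhibiting 50% of CPE, by Reed and Muench.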

Coxsackievirus B3 = experiment: Antiviral activity against Coxsackievirus B3 infected in African green monkey Vero cells assessed as inhibition of virus-induced cytopathic effect; assay type: functional; conditions: Enterovirus B
How it was run: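 Vero monolayers were infected with Cox B3 at 100 TCID50 and allowed 2 h adsorption at 37 °C. They were then washed with PBS and kept at 37 °C in MEM with 2% FBS, with or without graded concentrations of test compounds. Read-out was CPE.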

Structure (SMILES)	CC50 at 48 h [1] [µM]	IC50 (Influenza A virus) [µM]	selectivity ratio [2]	selectivity ratio [3]	CC50 at 48 h [4] [µM]	selectivity ratio [5]	IC50 (Human alphaherpesvirus 1) [µM]	IC50 (Coxsackievirus B3) [µM]
C[C@H](CC[C@H](O)C(C)(C)O)[C@H]1CC[C@@]2(C(=O)O)C3=C(CC[C@]12C)[C@@]1(C)CC[C@@H](O)C(C)(C)[C@@H]1CC3	16	3.7	7.6	4.3	16 to 19.3	4	2.1	4.8
CC(=O)OC[C@H]1O[C@@H](O[C@@H]2CC=C3C[C@H]4CC[C@]5(C)[C@@H]([C@H](C)CC[C@H](O)C(C)(C)O)CC[C@@]5(C(=O)O)[C@@H]4CC[C@@H]3C2(C)C)[C@H](O)[C@@H](O)[C@@H]1O		> 33.3					≥ 33.3	≥ 33.3
NC(=O)c1ncn([C@@H]2O[C@H](CO)[C@@H](O)[C@H]2O)n1 [RIBAVIRIN]	1160	1.3		895		6.8		292
C[C@H](CC[C@H](O[C@@H]1OC[C@H](O)[C@H](O)[C@H]1O)C(C)(C)O)[C@H]1CC[C@@]2(C(=O)O)[C@@H]3CC[C@H]4C(=CC[C@@H](O[C@@H]5O[C@H](CO)[C@@H](O)[C@H](O)[C@H]5O)C4(C)C)C[C@H]3CC[C@]12C		> 33.3					≥ 33.3	≥ 33.3
C[C@H](CC[C@H](O[C@@H]1OC[C@H](O)[C@H](O)[C@H]1O)C(C)(C)O)[C@H]1CC[C@@]2(C(=O)O)C3=C(CC[C@]12C)[C@@]1(C)CC[C@@H](O[C@@H]2OC[C@H](O)[C@H](O)[C@H]2O)C(C)(C)[C@@H]1CC3		> 33.3					≥ 33.3	≥ 33.3
CC(=O)OC[C@H]1O[C@@H](O[C@@H]2CC=C3C[C@H]4CC[C@]5(C)[C@@H]([C@H](C)CC[C@H](O[C@@H]6OC[C@H](O)[C@H](O)[C@H]6O)C(C)(C)O)CC[C@@]5(C(=O)O)[C@@H]4CC[C@H]3C2(C)C)[C@H](O)[C@@H](O)[C@@H]1O		> 33.3	> 5.2		> 100		19.3	≥ 33.3
Nc1nc2c(ncn2COCCO)c(=O)[nH]1 [ACYCLOVIR]			> 244		> 100		0.41	
CC(=O)OC[C@H]1O[C@@H](O[C@@H]2CCC3=C(CC[C@@H]4[C@H](CC[C@]5(C)[C@@H]([C@H](C)CC[C@H](O[C@@H]6OC[C@H](O)[C@H](O)[C@H]6O)C(C)(C)O)CC[C@@]45C(=O)O)C3)C2(C)C)[C@H](O)[C@@H](O)[C@@H]1O		> 33.3					≥ 33.3	≥ 33.3
C[C@H](CCC(=O)C(C)(C)O)[C@H]1CC[C@@]2(C(=O)O)[C@@H]3CCC4=C(CC[C@@H](O[C@@H]5O[C@H](CO)[C@@H](O)[C@H](O)[C@H]5O)C4(C)C)C[C@H]3CC[C@]12C	33.3	> 11.1	2.1		23.1	2.1	11.1	11.1
C[C@H](CC[C@H](O[C@H]1O[C@@H](CO)[C@H](O)[C@@H](O)[C@@H]1O)C(C)(C)O)[C@H]1CC[C@@]2(C(=O)O)C3=C(CC[C@]12C)[C@@]1(C)CC[C@@H](O[C@@H]2O[C@H](CO)[C@@H](O)[C@H](O)[C@H]2O)C(C)(C)[C@@H]1CC3		> 33.3					≥ 33.3	≥ 33.3
Cc1cc(CCCOc2c(C)cc(-c3noc(C(F)(F)F)n3)cc2C)on1 [PLECONARIL]					15.4	15400		0.001
C[C@H]1[C@H](C)CC[C@@]23CC[C@@]4(C)[C@@]5(C)[C@H](C[C@@H](O)[C@]4(OC2=O)[C@H]13)[C@@]1(C)C[C@@H](O)[C@@H](O)[C@](C)(CO)[C@@H]1C[C@@H]5O		> 33.3					≥ 33.3	≥ 33.3
C[C@H](CC[C@H](O[C@@H]1OC[C@H](O)[C@H](O)[C@H]1O)C(C)(C)O)[C@H]1CC[C@@]2(C(=O)O)[C@@H]3CCC4=C(CC[C@@H](O[C@H]5OC[C@@H](O)[C@@H](O)[C@@H]5O)C4(C)C)C[C@H]3CC[C@]12C		> 33.3					≥ 33.3	≥ 33.3
CC(=O)OC[C@H]1O[C@@H](O[C@@H]2CC[C@]3(C)C4=C(CC[C@H]3C2(C)C)[C@]2(C(=O)O)CC[C@H]([C@H](C)CC[C@H](O[C@@H]3OC[C@H](O)[C@H](O)[C@H]3O)C(C)(C)O)[C@@]2(C)CC4)[C@H](O)[C@@H](O)[C@@H]1O	57.7	33.3	> 7	1.7	> 100		14.3	≥ 33.3
C[C@H](CC[C@H](O[C@@H]1O[C@H](CO)[C@@H](O)[C@H](O)[C@H]1O)C(C)(C)O)[C@H]1CC[C@@]2(C(=O)O)[C@@H]3CC[C@@H]4C(=CC[C@@H](O[C@@H]5O[C@H](CO)[C@@H](O)[C@H](O)[C@H]5O)C4(C)C)C[C@H]3CC[C@]12C	> 100	33.3		> 3			≥ 33.3	≥ 33.3
CC(=O)OC[C@H]1O[C@@H](O[C@@H]2CCC3=C(CC[C@@H]4[C@H](CC[C@]5(C)[C@@H]([C@H](C)CC[C@H](O)C(C)(C)O)CC[C@@]45C(=O)O)C3)C2(C)C)[C@H](O)[C@@H](O)[C@@H]1O	48.1	> 11.1					≥ 33.3	≥ 33.3
C[C@H](CC[C@H](O)C(C)(C)O)[C@H]1CC[C@@]2(C(=O)O)[C@@H]3CC[C@@H]4C(=CC[C@@H](O)C4(C)C)C[C@H]3CC[C@]12C	> 100	25.9		> 3.9			≥ 33.3	≥ 33.3
C[C@H](CC[C@H](O[C@@H]1OC[C@H](O)[C@H](O)[C@H]1O)C(C)(C)O)[C@H]1CC[C@@]2(C(=O)O)[C@@H]3CCC4=C(CC[C@@H](O[C@@H]5O[C@H](CO)[C@@H](O)[C@H](O)[C@H]5O)C4(C)C)C[C@H]3CC[C@]12C		> 33.3					≥ 33.3	≥ 33.3
C[C@H](CC[C@H](O[C@@H]1OC[C@H](O)[C@H](O)[C@H]1O)C(C)(C)O)[C@H]1CC[C@@]2(C(=O)O)[C@@H]3CC[C@H]4C(=CC[C@@H](O[C@@H]5OC[C@H](O)[C@H](O)[C@H]5O)C4(C)C)C[C@H]3CC[C@]12C		> 33.3					≥ 33.3	≥ 33.3
C[C@H](CC[C@H](O)C(C)(C)O)[C@H]1CC[C@@]2(C(=O)O)C3=C(CC[C@]12C)[C@@]1(C)CC[C@@H](O[C@@H]2O[C@H](CO)[C@@H](O)[C@H](O)[C@H]2O)C(C)(C)[C@@H]1CC3		> 33.3					≥ 33.3	≥ 33.3
C[C@H](CC[C@H](O)C(C)(C)O)[C@H]1CC[C@@]2(C(=O)O)[C@@H]3CCC4=C(CC[C@@H](O[C@@H]5O[C@H](CO)[C@@H](O)[C@H](O)[C@H]5O)C4(C)C)C[C@H]3CC[C@]12C	100	33.3		3			≥ 33.3	≥ 33.3
CCOC(=O)C1=C[C@@H](OC(CC)CC)[C@H](NC(C)=O)[C@@H](N)C1 [OSELTAMIVIR]		1.7		741				
C[C@H]1[C@H](C)CC[C@@]23CC[C@]4(C)[C@](OC2=O)([C@H](O)C[C@@H]2[C@@]5(C)C[C@@H](O)[C@@H](O)C(CO)(CO)[C@@H]5CC[C@]24C)[C@H]13		> 33.3					≥ 33.3	≥ 33.3
C[C@H](CC[C@H](O[C@@H]1O[C@H](CO)[C@@H](O)[C@H](O)[C@H]1O)C(C)(C)O)[C@H]1CC[C@@]2(C(=O)O)C3=C(CC[C@]12C)[C@@]1(C)CC[C@@H](O)C(C)(C)[C@@H]1CC3		> 33.3	2.5		57.7		23.1	≥ 33.3
C[C@H](CC[C@H](O[C@@H]1OC[C@H](O)[C@H](O)[C@H]1O)C(C)(C)O)[C@H]1CC[C@@]2(C(=O)O)C3=C(CC[C@]12C)[C@@]1(C)CC[C@@H](O[C@@H]2O[C@H](CO)[C@@H](O)[C@H](O)[C@H]2O)C(C)(C)[C@@H]1CC3		> 33.3					≥ 33.3	≥ 33.3
